Paper PMC8519014 (Journal of pharmaceutical and biomedical analysis, 2017)
Where a name gives a salt, the structure may show the parent alone.

Experiment: Mice pharmacokinetic study after oral administration of a mixture of 11 TKIs
Type: in vivo, FVB wild-type mice
Conditions: for AUC(0-t) / Cmax / Tmax / concentration at 15 min / concentration at 30 min / concentration at 45 min / concentration at 60 min / concentration at 120 min / concentration at 240 min: 1 mg/kg; for Tmax: oral gavage 1 mg/kg each as a mixture of 11 TKIs, FVB wild-type mice, blood, n = 4
Outline: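 Male FVB mice (25–30 g, 10–12 weeks) fasted overnight with water, then oral gavage of an 11-TKI cassette in oral suspension vehicle (0.06 mg/ml each), 1 mg/kg. Tail-tip blood (~15 μl, heparinized) taken at 15–1440 min (nine points). Quantified by UHPLC BEH C18–ESI triple-quadrupole MS/MS against blank-blood calibrants (acetonitrile/testosterone IS precipitation). Non-compartmental parameters, n = 4.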

[1] = male, FVB wild-type, mouse, whole blood, po
[2] = male, FVB wild-type, mouse, whole blood, po, Tmax

Detection in blood after oral dosing (oral 1 mg/kg as mixture of 11 TKIs, mice)	AUC(0-t) [1] [ng·h/mL]	Cmax [1] [ng/mL]	Tmax [2] [h]	Tmax [h]	Systemic exposure (AUC) relative to sorafenib (pazopanib AUC versus sorafenib AUC, oral 1 mg/kg as mixture of 11 TKIs, mice) [times]	concentration at 15 min [1] [ng/mL]	concentration at 30 min [1] [ng/mL]	concentration at 45 min [1] [ng/mL]	concentration at 60 min [1] [ng/mL]	concentration at 120 min [1] [ng/mL]	concentration at 240 min [1] [ng/mL]	Structure (SMILES)
not detected												CN(C)C/C=C/C(=O)Nc1cc2c(Nc3ccc(F)c(Cl)c3)ncnc2cc1O[C@H]1CCOC1 [Afatinib, afatinib]
	4150	717 ± 206	~1.62	1.62 ± 1.11	7.5							Cc1ccc(Nc2nccc(N(C)c3ccc4c(C)n(C)nc4c3)n2)cc1S(N)(=O)=O [Pazopanib, pazopanib hydrochloride]
						53.1 ± 20.1	55.7 ± 28.6	68.8 ± 63.8	48.1 ± 56.9	19.9 ± 19	11.1 ± 19.2	Cc1ccc(NC(=O)c2ccc(CN3CCN(C)CC3)cc2)cc1Nc1nccc(-c2cccnc2)n1 [Imatinib]
		147 ± 62.2	0.25			147 ± 62.2	124 ± 45	120 ± 97.6	87.6 ± 87.6	23 ± 37.7	14.4 ± 24.9	C#Cc1cccc(Nc2ncnc3cc(OCCOC)c(OCCOC)cc23)c1 [Erlotinib, erlotinib hydrochloride]
						62.1 ± 32.8	59.1 ± 31.4	69 ± 37.2	68.8 ± 26.8	67.3 ± 64.3	34.6 ± 33.1	Cc1cn(-c2cc(NC(=O)c3ccc(C)c(Nc4nccc(-c5cccnc5)n4)c3)cc(C(F)(F)F)c2)cn1 [Nilotinib, nilotinib]
						9.1 ± 18.2	21.5 ± 19.2	34.3 ± 41.6	24.8 ± 49.7	18.4 ± 23.1	10.1 ± 20.2	Cc1nc(Nc2ncc(C(=O)Nc3c(C)cccc3Cl)s2)cc(N2CCN(CCO)CC2)n1 [Dasatinib, dasatinib]
						8.8 ± 12.7	16.3 ± 28.2	21.4 ± 25.6	21.2 ± 25.7	20.1 ± 28.2	18.1 ± 25.4	CS(=O)(=O)CCNCc1ccc(-c2ccc3ncnc(Nc4ccc(OCc5cccc(F)c5)c(Cl)c4)c3c2)o1 [Lapatinib, lapatinib]
						24.7 ± 22	32.4 ± 28.1	36.7 ± 41.5	33.2 ± 42.7	21.8 ± 25.5	32.7 ± 26.3	COc1cc2ncnc(Nc3ccc(F)c(Cl)c3)c2cc1OCCCN1CCOCC1 [Gefitinib, gefitinib]
	558	154 ± 30.4	1									CNC(=O)c1cc(Oc2ccc(NC(=O)Nc3ccc(Cl)c(C(F)(F)F)c3)cc2)ccn1 [Sorafenib, sorafenib tosylate]
						9.4 ± 12.1	18.4 ± 10.6	22.8 ± 18.9	12.7 ± 20	14.7 ± 15.8		CCN(CC)CCNC(=O)c1c(C)[nH]c(/C=C2\C(=O)Nc3ccc(F)cc32)c1C [Sunitinib, sunitinib malate]
						51.7 ± 40	42.7 ± 19.3	46.1 ± 39.6	34.2 ± 37.3	11.1 ± 16.4	4.8 ± 26.8	CNC(=O)c1ccccc1Sc1ccc2c(/C=C/c3ccccn3)n[nH]c2c1 [Axitinib, axitinib]
